Measured values pooled from the literature.
Each line is one published result; the experiments were not run side by side.
MAOB: Amine oxidase [flavin-containing] B (MAOB, Homo sapiens, UniProt P27338)

With `C#CCNc1nc(NCCCCC2CCN(Cc3ccccc3)CC2)c(C#N)c(-c2ccccc2)c1C#N` the IC50 was greater than 100 µM (MAOB; enzyme activity; inhibitor; fluorescence; with preincubation).
With `COc1ncccc1-c1cnn2ccc(N3CCN(C(=O)OC(C)C)CC3)nc12` the IC50 was greater than 30 µM (MAOB; enzyme activity; inhibitor).
For `CSCC[C@@H]1NC(=O)[C@H](CC(N)=O)NC(=O)[C@H](CCCNC(=N)N)NC(=O)[C@H]([C@@H](C)O)NC(=O)[C@H](Cc2ccc(O)cc2)NC(=O)[C@@H](NC(=O)[C@H](C)N)CSSC[C@@H](C(N)=O)NC(=O)[C@H](CCC(N)=O)NC(=O)[C@H](CC(N)=O)NC1=O`, the IC50 was 406 µM (Lysine-specific demethylase 4C (KDM4C, Homo sapiens, UniProt Q9H3R0); enzyme activity; inhibitor; TR-FRET).
`COc1cc(C(=O)N2CC[C@@H](O)[C@@H](N)C2)cc2nc(-c3cc4ccccc4n3CC3CC3)n(C)c12` gave an IC50 of 15.8 µM (MAOB; enzyme activity; inhibitor).
For `CCOc1ccccc1OCCN[C@H](C)Cc1ccc(OC)c(S(N)(=O)=O)c1`, the IC50 was 2.5 µM (Beta-1 adrenergic receptor (ADRB1, Homo sapiens, UniProt P08588); ligand displacement; radioligand).
`O=[N+]([O-])c1cc(Cl)c(O)c(Cl)c1` has an IC50 of 0.245 µM (Sulfotransferase 1A1 (SULT1A1, Homo sapiens, UniProt P50225); enzyme activity; inhibitor).
`C#CCNc1nc(NCCCCC2CCN(Cc3ccccc3)CC2)c(C#N)cc1C#N` gave an IC50 of greater than 50 µM (MAOB; enzyme activity; inhibitor; fluorescence; with preincubation).
`[Ba+2].[Cl-].[Cl-]` has an IC50 of 8.2 µM (Inward rectifier potassium channel 2 (KCNJ2, Homo sapiens, UniProt P63252); ion current; inhibitor).
For `C#CCNc1nc(NCCCC2CCN(Cc3ccccc3)CC2)c(C#N)cc1C#N`, the IC50 was greater than 100 µM (MAOB; enzyme activity; inhibitor; fluorescence; with preincubation).
For `CC[C@H](C)[C@H](NC(=O)[C@H](Cc1c[nH]c2ccccc12)NC(=O)[C@H](C)NC(=O)[C@@H]1CSCC(=O)N[C@@H](Cc2ccc(O)cc2)C(=O)NCC(=O)N[C@@H](CCC(N)=O)C(=O)N[C@@H](CO)C(=O)N[C@@H](Cc2c[nH]cn2)C(=O)N[C@@H](CO)C(=O)N[C@@H](C)C(=O)N[C@@H](Cc2c[nH]c3ccccc23)C(=O)N1)C(=O)N[C@@H](CC(N)=O)C(=O)N[C@@H](Cc1ccc(O)cc1)C(=O)N[C@@H](CC(N)=O)C(=O)N1CCC[C@H]1C(N)=O`, the IC50 was 6 µM (Pancreatic alpha-amylase (Homo sapiens, UniProt P04746); enzyme activity; inhibitor; absorbance).
`C#CCNc1nc(NCCCC2CCN(Cc3ccccc3)CC2)c(C#N)c(-c2ccccc2)c1C#N` gave an IC50 of greater than 100 µM (MAOB; enzyme activity; inhibitor; fluorescence; with preincubation).
`Cc1cc(SCc2sc(-c3ccc(C(F)(F)F)c(F)c3)nc2C)ccc1OCC(=O)O` has an IC50 of 22.9 µM (Retinoic acid receptor RXR-alpha (RXRA, Homo sapiens, UniProt P19793); reporter gene; antagonist; luciferase).
